# Results as given in ChEMBL document CHEMBL4613234, “Auxiliary in vitro and in vivo biological evaluation of hydrogen peroxide sensitive prodrugs of methotrexate and aminopterin for the treatment of rheumatoid arthritis” (Bioorg Med Chem, 2020).
# The source made the active and inactive calls. The calls are words filed in the database; no cut-off is given here.
# What was measured:
# HL-60 [1] = experiment: Induction of apoptosis in human HL60 cells assessed as apoptotic cells at 0.1 to 10 uM in absence of ROS scavenger pyruvate by annexin V-FITC/propidium iodide staining based flow cytometry (reference value: 3 %); assay type: functional
# In short: (§1)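 HL-60 cells in RPMI without pyruvate, treated 48 h at 10, 1 and 0.1 μM (vehicle 0.1% DMSO); annexin V/PI staining, flow cytometry gating singlets, apoptotic fraction taken as P4 + P5 populations; at least triplicates, mean ± SD; two-tailed unpaired t-test, p < 0.05.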
# Rattus norvegicus [2] = experiment: Antiarthritic activity in dark agouti rat model of collagen-induced arthritis assessed as decrease in disease severity at 0.3 mg/kg, ip administered on day 17 and treated until day 31 by macroscopic observation analysis; assay type: functional, organism-based
# In short: (§2)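 Dark agouti rats with collagen-induced arthritis; daily i.p. dosing from disease onset (day 17), doses equimolar to 0.3 mg/kg MTX, DMSO kept at 2% (v/v). Arthritis scored macroscopically three times weekly: 1 point per swollen toe, 1 per swollen foot knuckle, 5 for swollen ankle, 0–15 per limb, maximum 60 per rat. n = 8 per group, 10 for vehicle; mean ± SEM.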
# HL-60 [3] = experiment: Cytotoxicity against human HL60 cells assessed reduction in cell viability incubated for 48 hrs in presence of ROS scavenger pyruvate by Alamar blue assay; assay type: cell-based; conditions: HL-60, 48 h
# In short: (§3)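 HL-60, HEK293 and HeLa cells exposed to compound for 48 h with or without pyruvate as ROS scavenger; viability read by Alamar blue; IC50 in nM, mean of at least three replicates ± SEM.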
# HL-60 [4] = experiment: Cytotoxicity against human HL60 cells assessed as reduction in cell viability incubated for 48 hrs in absence of ROS scavenger pyruvate by Alamar blue assay; assay type: cell-based; conditions: HL-60, 48 h; in short: as §3
# HEK293 [5] = experiment: Cytotoxicity against human HEK293 cells assessed as reduction in cell viability incubated for 48 hrs in presence of ROS scavenger pyruvate by Alamar blue assay; assay type: cell-based; conditions: HEK293, 48 h; in short: as §3
# HEK293 [6] = experiment: Cytotoxicity against human HEK293 cells assessed as reduction in cell viability incubated for 48 hrs in absence of ROS scavenger pyruvate by Alamar blue assay; assay type: cell-based; conditions: HEK293, 48 h; in short: as §3
# HeLa [7] = experiment: Cytotoxicity against human HeLa cells assessed as reduction in cell viability incubated for 48 hrs in presence of ROS scavenger pyruvate by Alamar blue assay; assay type: cell-based; in short: as §3
# HeLa [8] = experiment: Cytotoxicity against human HeLa cells assessed as reduction in cell viability incubated for 48 hrs in absence of ROS scavenger pyruvate by Alamar blue assay; assay type: cell-based; in short: as §3
# HL-60 [9] = experiment: Induction of apoptosis in human HL60 cells assessed as apoptotic cells at 0.1 uM in absence of ROS scavenger pyruvate by annexin V-FITC/propidium iodide staining based flow cytometry (reference value: 3 %); assay type: functional; in short: as §1
# [10] = Half life of compound in PBS buffer; assay type: physicochemical
# [11] = Half life of compound in culture media in absence of ROS scavenger pyruvate; assay type: physicochemical
# [12] = Half life in human HEK293 cells in absence of ROS scavenger pyruvate; assay type: ADME, cell-based
# [13] = Apparent intrinsic clearance in rat liver microsomes; assay type: ADME, Microsome; conditions: read-out: CLH
# In short: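 Apparent intrinsic clearance (CL'int, mL/min/kg) determined in pooled rat liver microsomes.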
# [14] = Permeability of compound across artificial lipid/oil/lipid tri-layer membrane by PAMPA assay
# Rattus norvegicus [15] = experiment: Antiarthritic activity in dark agouti rat model of collagen-induced arthritis assessed as decrease in disease severity at 0.36 mg/kg, ip administered on day 17 and treated until day 31 by macroscopic observation analysis; assay type: functional, organism-based; in short: as §2
# [16] = Toxicity in dark agouti rat model of collagen-induced arthritis assessed as increase in body weight at 0.36 mg/kg, ip administered on day 17 and treated until day 31; assay type: organism-based; conditions: in vivo
# In short: (§4)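 Collagen-induced arthritis in dark agouti rats given daily i.p. doses from day 17 in 2% (v/v) DMSO vehicle; n = 8 per group. Tolerability followed as average body weight measured three times weekly, plus general health observation; animals removed early for high arthritis score or declining health.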
# [17] = Toxicity in dark agouti rat model of collagen-induced arthritis assessed as adverse effect at 0.36 mg/kg, ip administered on day 17 and treated until day 31; assay type: organism-based; conditions: in vivo; in short: as §4
# [18] = Prodrug activation in PBS buffer assessed as H2O2-mediated hydrolysis by measuring half life at pH 7.4 measured up to 24 hrs by RP-HPLC/UV analysis; assay type: physicochemical; conditions: pH 7.4, 24 h
# [19] = Prodrug activation in PBS buffer assessed as H2O2-formation of methotrexate at pH 7.4 measured up to 24 hrs by RP-HPLC/UV analysis; assay type: physicochemical; conditions: pH 7.4, 24 h
# Rattus norvegicus [20] = experiment: Antiarthritic activity in dark agouti rat model of collagen-induced arthritis assessed as decrease in disease severity at 0.38 mg/kg, ip administered on day 17 and treated until day 31 by macroscopic observation analysis; assay type: functional, organism-based; in short: as §2
# [21] = Toxicity in dark agouti rat model of collagen-induced arthritis assessed as increase in body weight at 0.38 mg/kg, ip administered on day 17 and treated until day 31; assay type: organism-based; conditions: in vivo; in short: as §4
# [22] = Toxicity in dark agouti rat model of collagen-induced arthritis assessed as adverse effect at 0.38 mg/kg, ip administered on day 17 and treated until day 31; assay type: organism-based; conditions: in vivo; in short: as §4
# Rattus norvegicus [23] = experiment: Antiarthritic activity in dark agouti rat model of collagen-induced arthritis assessed as decrease in disease severity at 0.42 mg/kg, ip administered on day 17 and treated until day 31 by macroscopic observation analysis; assay type: functional, organism-based; in short: as §2
# [24] = Toxicity in dark agouti rat model of collagen-induced arthritis assessed as increase in body weight at 0.42 mg/kg, ip administered on day 17 and treated until day 31; assay type: organism-based; conditions: in vivo; in short: as §4
# [25] = Toxicity in dark agouti rat model of collagen-induced arthritis assessed as adverse effect at 0.42 mg/kg, ip administered on day 17 and treated until day 31; assay type: organism-based; conditions: in vivo; in short: as §4
# HL-60 [26] = experiment: Cytotoxicity against human HL60 cells assessed as reduction in cell viability incubated for 48 hrs in presence of ROS scavenger pyruvate by Alamar blue assay relative to parent compound; assay type: cell-based; conditions: hl-60, 48 h
# [27] = (§5) Ratio of IC50 for human HL60 cells assessed as reduction in cell viability incubated for 48 hrs in presence of ROS scavenger pyruvate by Alamar blue assay to IC50 for human HL60 cells assessed as reduction in cell viability incubated for 48 hrs in absence of ROS scavenger pyruvate by Alamar blue assay; assay type: cell-based, HL-60; conditions: read-out: Ratio IC50
# In short: (§6)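 Ratio of 48 h Alamar blue IC50 values with versus without pyruvate as ROS scavenger, in HEK293 or HL-60 cells; each IC50 from at least three replicates.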
# [28] = as §5, with “HEK293” for “HL60”; assay type: cell-based; conditions: read-out: Ratio IC50; in short: as §6
# [29] = Stability of compound in human HEK293 cells preincubated for 24 hrs followed by compound addition and subsequent removal of HEK293 cells in absence of ROS scavenger pyruvate; assay type: ADME, cell-based
# [30] = Half life in human HEK293 cells in presence of paraquat and absence of ROS scavenger pyruvate; assay type: ADME, cell-based
# [31] = Half life in rat plasma; assay type: ADME, cell-free
# In short: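 Reconstituted freeze-dried rat plasma diluted 1:1 with PBS to pH 7.4, incubated at 37 °C; half-life determined.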
half-life [10] [h],half-life [11] [h],half-life [12] [h],CLint scaled [13] [mL/min/kg],Papp [14] [×10⁻⁶ cm/s],t1/2 [18] [h],Compound,Activity (HL-60 [1]) [%],IC50 (HL-60 [3]) [nM],IC50 (HL-60 [4]) [nM],IC50 (HEK293 [5]) [nM],IC50 (HEK293 [6]) [nM],IC50 (HeLa [7]) [nM],IC50 (HeLa [8]) [nM],Activity (HL-60 [9]) [%],further results
> 24,> 24,> 24,1.5,< 1.5,–,CN(Cc1cnc2nc(N)nc(N)c2n1)c1ccc(C(=O)N[C@@H](CCC(=O)O)C(=O)O)cc1 [METHOTREXATE],17,9.8,8.9,35,28.6,59.3,21,14,Activity (Rattus norvegicus [2]): Active
–,–,–,–,–,–,CN(Cc1cnc2nc(N)nc(N)c2n1)c1ccc(C(=O)N[C@@H](CCC(=O)N2CCSC2=O)C(=O)O)cc1,–,36,40,–,–,207,164,–,Activity (Rattus norvegicus [15]): inactive; Activity [16]: Non-Toxic; Activity [17]: Non-Toxic
–,–,–,–,–,–,Nc1nc(N)c2nc(CNc3ccc(C(=O)N[C@@H](CCC(=O)O)C(=O)O)cc3)cnc2n1 [AMINOPTERIN],–,3,2.5,–,–,3.6,8.3,–,–
–,> 24,–,–,< 1.5,> 24,CN(Cc1cnc2nc(N)nc(NC(=O)OCc3ccccc3)c2n1)c1ccc(C(=O)N[C@@H](CCC(=O)O)C(=O)O)cc1,–,–,> 1000,–,> 1000,–,–,–,Drug metabolism [19]: Not Active
–,–,–,–,–,–,Nc1nc(N)c2nc(CN(Cc3ccc(B(O)O)cc3)c3ccc(C(=O)N[C@@H](CCC(=O)O)C(=O)O)cc3)cnc2n1,–,38.3,7.5,–,–,42.2,19.2,–,Activity (Rattus norvegicus [20]): inactive; Activity [21]: Non-Toxic; Activity [22]: Non-Toxic
> 24,3.4,107,1.8,< 1.5,0.29,CN(Cc1cnc2nc(N)nc(NC(=O)OCc3ccc(B(O)O)cc3)c2n1)c1ccc(C(=O)N[C@@H](CCC(=O)O)C(=O)O)cc1,17,203,40.3,192,62.9,194,156,7,Activity (Rattus norvegicus [23]): Active; Activity [24]: Non-Toxic; Activity [25]: Non-Toxic; fold change (FC) (HL-60 [26]): 20; selectivity ratio at 48 h [27]: 5; selectivity ratio at 48 h [28]: 5; t1/2 [29]: 16.1 h; half-life [30]: 63.2 h; half-life [31]: 16.4 h
